Compounds with a hit are over-represented: about 4.8% of the library has one in this group of screens.
HSF1 inh = HSF1 inhibitors in luciferase reporter cells, primary screen, cell-based, NIH3T3, luminescence; NIH3T3-HGL HSE-luciferase, MG132-induced, luminescence 8 h; stronger effect = lower value; activity change, negative = inhibition, % at 7.5 µM (by protocol); actives 0.77% (n = 300,000); AID 2098, 2009;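 active = more than half of replicate wells show activity change below -50%, luminescence cut by over half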;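 note: luciferase reports HSF-1 transcriptional activity via heat shock element; 0% = median of DMSO wells and -100% = zero luminescence signal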
HSF-1 act = HSF-1 activators, primary screen, NIH3T3-HGL cells, MG132 stress, luminescence, single point; AID 504408, 2011; NIH3T3-HGL HSF-1 luciferase reporter, 8 h; 100% = twice DMSO control signal; activation, % at 9 µM; actives 1.7% (n = 300,000);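 active = mean replicate activation of at least 50% with a set share of replicates each reaching 50%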;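 note: 0% = median of the neutral control wells and 100% = twice that signal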
T cruzi inh = inhibitors of intracellular T. cruzi growth, primary screen, luminescence, NIH3T3 host cells; T. cruzi beta-gal in NIH3T3, 90 h; inhibition, % (test concentration not listed); actives 1.4% (n = 300,000);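 active = mean inhibition across valid replicates above about 55%, limit read from the data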;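 note: signal also drops with host cell toxicity which is not excluded here; 0% = plate median of DMSO wells and 100% = zero luminescence signal; higher percent means less beta-gal luminescence so fewer parasites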
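assay system = mouse NIH/3T3 fibroblasts infected with β-gal-expressing T. cruzi Tulahuen C4 | input = 5,000 NIH/3T3 host cells per well | buffer or medium = DMEM plus 2% FBS | timing = 3 h host attachment, then at least 90 h co-culture | measured by = GalScreen luminescence, 60 min | evaluation = luminescence reflecting intracellular parasite burden, expressed as percent inhibition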
697 NFkB inh = inhibitors of PMA/ionomycin-induced NF-kB reporter, 697 cells, primary screen, B-cell NF-kB inhibitor project, cell-based, luminescence, uHTS; actives 0.33% (n = 330,000); 697 B-cell NF-kB luciferase reporter, 16 h; inhibition, % at 4 µM; in the data active = inhibition above about 35%
Jurkat NFkB inh = inhibitors of induced NF-kB luciferase reporter, primary screen, TCR NF-kB activation inhibitor project, cell-based, luminescence, uHTS; AID 435003, 2010; actives 0.53% (n = 330,000); inhibition, % at 4 µM; Jurkat, PMA/ionomycin-induced NF-kB luciferase reporter; in the data active = inhibition above about 50%
GPR7 antagonist = GPR7 receptor antagonists, primary screen, cell-based, fluorescence, single concentration | actives 1.1% (n = 290,000) | Neuropeptides B/W receptor type 1 (Homo sapiens), P48145 | AID 1861, 2009 | inhibition, % at 4.4 µM | GPR7-expressing cells, fluorescence antagonist assay; in the data active = inhibition above about 16%, passing the limit was not always enough;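 note: cells stimulated with the agonist NPW; 0% = agonist with vehicle and 100% = vehicle without agonist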
Target sequence (P48145 whole entry, looked up): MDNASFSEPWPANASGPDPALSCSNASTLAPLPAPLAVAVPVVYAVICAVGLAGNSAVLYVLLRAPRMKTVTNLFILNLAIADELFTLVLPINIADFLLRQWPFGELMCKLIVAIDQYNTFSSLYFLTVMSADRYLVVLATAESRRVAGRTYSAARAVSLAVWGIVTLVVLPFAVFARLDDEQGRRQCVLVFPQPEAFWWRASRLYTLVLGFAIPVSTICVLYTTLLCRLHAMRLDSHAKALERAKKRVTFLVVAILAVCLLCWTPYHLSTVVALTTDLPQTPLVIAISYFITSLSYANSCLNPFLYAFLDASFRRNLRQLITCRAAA
* = called active by the depositor; u = inconclusive; x = no result shown.

SMILES	HSF1 inh	HSF-1 act	T cruzi inh	697 NFkB inh	Jurkat NFkB inh	GPR7 antagonist
Cc1ccc(C)c(S(=O)(=O)c2c(N)n(/N=C/c3ccco3)c3nc4ccccc4nc23)c1	25	52*	29	-12	10	3
COc1ccccc1CNc1ccc(N2CCCCC2)cc1	-4	2	65*	-29	-19	-8
BrC(=C\c1ccccc1)/C=N/N1CCN(c2ccccc2)CC1	107	162*	-3	-15	-4	-2
O=C(c1ccoc1)N1CCC2(CC1)Oc1ccc(Cl)cc1C(=O)C21CC(c2ccc(Cl)cc2)=NO1 (stereo not given)	-8	-20	19	1	6	x
CC1=C(C(=O)N2CCCCC2)C2(CCC(C)CC2)OC1=O (stereo not given)	-3	-2	-6	15	11	-8
O=C1CNC(=S)N1c1nc(-c2ccccc2)cs1	26	52*	-6	-179	-82	-5
Cc1ccc(OCC(=O)N2CCN(c3nnc(-c4ccc(C)cc4)c4ccccc34)CC2)cc1	9	25	61*	7	24	-5
O=C(c1cc(-c2ccccc2)nc2ccccc12)N1N=C(C(F)F)CC1(O)C(F)F (stereo not given)	8	11	20	9	10	-9
Cc1ccc(NC(=O)COC(=O)c2ccc(CN3CCCC3=O)cc2)cc1C	x	x	x	-4	2	x
O=C1CCC([N+](=O)[O-])C(c2cccc(Cl)c2Cl)N1 (stereo not given)	-5	9	-1	-1	-14	-4
NC(=O)c1c(NC(=O)c2ccccc2)sc2c1CCc1ccccc1-2	40	74*	3	-136	-139	-13
O=S(=O)(Nc1nc(-c2ccccc2)cs1)c1cccc(C(F)(F)F)c1	-5	6	13	1	-6	-16
CCCCN(C)S(=O)(=O)c1ccc(C(=O)N(CCN(C)C)c2nc3ccc(C)cc3s2)cc1	5	20	65*	-4	-31	11
CCOCCCN(C)C1CCN(C(=O)c2oc3ccccc3c2NC(=O)c2ccc(F)cc2)CC1	-2	-1	56*	2	11	-6
O=C(Oc1cccc(C(=S)N2CCCCC2)c1)c1ccccc1	-9	8	-2	-25	-2	-10
CC(=O)n1cc(N(C(=O)CCl)c2ccc(Cl)cc2)c2ccccc21	-84*	-84	66*	-17	12	17
C=CCn1c(O)c(N=NC(=S)Nc2ccccc2F)c2cc(S(=O)(=O)N3CCOCC3)ccc21	9	36	58*	-17	12	4
CCCN(CCC)CC(C)(C)NS(=O)(=O)c1ccc(Cl)cc1	-1	-9	-1	5	-4	-7
C=CCN(C(=O)CCc1ccccc1OC)c1nc(-c2ccc(S(C)(=O)=O)cc2)cs1	15	58*	66*	-18	-17	0
O=C(Nc1cc(Cl)cc(Cl)c1)N1CCCN(Cc2ccccc2)CC1	-2	-4	u	3	-5	16
Cc1nc(N2CCN(S(=O)(=O)c3ccc(Br)cc3)CC2)c2c(C)c(C)sc2n1	10	2	-6	9	10	5
Cc1ccc(OCCn2cnc3ccccc3c2=O)c([N+](=O)[O-])c1	26	58*	-1	-94	-100	4
Cc1ccccc1-c1nnc(NC(=O)CSc2nc3ccccc3s2)s1	3	-7	-3	7	6	-5
COc1ccc(S(=O)(=O)N(CC(C)C)C2CCS(=O)(=O)C2)cc1OC (stereo not given)	1	-12	-5	-3	-2	x
CN(C)c1ccc(NC(=O)Nc2ccc3snnc3c2)cc1	3	14	-15	2	-41	-2
SMILES	HSF1 inh	HSF-1 act	T cruzi inh	697 NFkB inh	Jurkat NFkB inh	GPR7 antagonist
CNC(=S)NNC(=O)COc1cccc(C)c1C	-7	9	-10	16	11	-4
Cc1ccc(S(=O)(=O)NNC(=O)c2sc3nc(C)cc(C)c3c2-n2cccc2)cc1	30	73*	-1	3	-8	-16
C/C(=N\NC(=O)c1cc(-c2cccc(OC(C)C)c2)nc2ccccc12)c1cccnc1	7	32	63*	-10	-9	-31
Nc1ncc2c(n1)-c1cc(Cl)ccc1SC2	-4	-2	72*	1	10	-15
Cn1cc([N+](=O)[O-])c(C(=O)Nc2ccc(-c3nc4ccccc4o3)cc2)n1	281	285*	6	-61	-57	-4
Cc1ccc2oc(C(=O)N3CCN(Cc4nccn4C)CC3)c(C)c2c1	-3	-9	0	-9	11	-5
S=C(Nc1ccccc1)N1CCn2cccc2C1c1cccnc1 (stereo not given)	1	0	31	14	9	-6
Cc1ccc(-c2nc(=S)c3c(n2Cc2ccco2)CC(C)(C)OC3)cc1	9	12	18	-3	-8	17*
Cc1ccc(NC(=O)Cn2c(O)c(N=NC(N)=O)c3ccccc32)cc1	-2	-8	u	-1	14	0
COc1ccc(S(=O)(=O)Nc2cc3c4c(oc3c3ccccc23)CC(C)(C)CC4=O)cc1	11	32	38	-5	-6	-6
O=C1c2cccc(OCC(=O)N3CCCc4ccccc43)c2CCN1Cc1ccccc1	6	9	16	10	12	22*
Cc1ccc(S(=O)(=O)N(C)c2ccccc2C(=O)NC2CCCC2)cc1	-72*	-76	4	12	11	-4
CCOC(=O)C1(CC2CCCCO2)CCN(Cc2ccc(OC)cc2F)CC1 (stereo not given)	-6	6	-7	-10	15	-14
COC(=O)CCN(C(=O)c1cc([N+](=O)[O-])cc([N+](=O)[O-])c1)c1ccccn1	-4	25	65*	2	7	-9
COc1cc(C(Nc2ccccn2)c2ccc3ccc(C)nc3c2O)cc(OC)c1O (stereo not given)	130	183*	52	-84	2	-6
Cc1nc(SCC(=O)NCC2CCCO2)[nH]c(=O)c1C (stereo not given)	-56*	-67	0	6	7	x
Cn1c(-c2cc3ccc(OC(=O)C(C)(C)C)cc3oc2=O)nc2ccccc21	14	58*	-22	-74	-44	-19
Cc1c(C(=O)OC/C(O)=C(\C#N)c2nc3ccccc3[nH]2)oc2ccc(Br)cc12	-7	-21	1	21	1	-5
Cc1csc(C(C)NC(=O)c2ccc(OC3CCN(CCc4ccccc4)CC3)cc2)n1 (stereo not given)	-6	-19	20	6	5	-5
Cc1c(C)c(C)c(S(=O)(=O)Nc2ccc3[nH]c(=O)[nH]c3c2)c(C)c1C	8	11	-19	-43	6	-7
O=C1CCCC2=C1C(c1ccncc1)c1c(nc(SCc3ccccc3Cl)[nH]c1=O)N2 (stereo not given)	x	x	x	9	7	-12

High-throughput results deposited in PubChem by several laboratories.
